Experimental data reported in ChEMBL document CHEMBL3232806 (J Med Chem, 2014).
pIC50: −log10 of the molar value. Activity calls are given as the source filed them. The calls are words filed in the database; no cut-off is given here.

Assays:
[1] = biological target: T1, NAD-dependent protein deacetylase sirtuin-1 (Homo sapiens) (UniProt Q96EB6); assay: Inhibition of C-terminal His-6-tagged recombinant human SIRT1 expressed in Escherichia coli BL21(DE3) at 50 uM by luminescence assay relative to control
T1 sequence (whole entry): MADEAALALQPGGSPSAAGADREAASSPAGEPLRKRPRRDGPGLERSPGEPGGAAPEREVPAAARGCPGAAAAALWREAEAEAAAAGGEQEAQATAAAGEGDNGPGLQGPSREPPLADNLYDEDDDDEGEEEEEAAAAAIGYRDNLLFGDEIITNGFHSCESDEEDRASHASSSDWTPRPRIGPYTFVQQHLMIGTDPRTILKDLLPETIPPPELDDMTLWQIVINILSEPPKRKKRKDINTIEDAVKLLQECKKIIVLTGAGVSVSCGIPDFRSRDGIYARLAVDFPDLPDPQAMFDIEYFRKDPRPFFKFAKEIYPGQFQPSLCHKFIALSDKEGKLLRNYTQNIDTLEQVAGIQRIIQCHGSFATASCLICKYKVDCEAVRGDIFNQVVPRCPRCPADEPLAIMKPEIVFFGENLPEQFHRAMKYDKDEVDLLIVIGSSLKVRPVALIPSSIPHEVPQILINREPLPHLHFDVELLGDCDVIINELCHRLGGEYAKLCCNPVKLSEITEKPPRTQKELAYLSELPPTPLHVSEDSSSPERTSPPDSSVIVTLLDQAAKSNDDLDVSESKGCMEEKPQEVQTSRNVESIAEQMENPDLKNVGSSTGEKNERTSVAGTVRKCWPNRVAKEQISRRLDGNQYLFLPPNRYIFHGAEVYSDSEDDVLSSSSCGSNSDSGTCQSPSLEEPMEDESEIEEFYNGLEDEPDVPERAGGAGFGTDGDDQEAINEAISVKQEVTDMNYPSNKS
Procedure, shortened: (§1)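 Single-point inhibition at 50 μM compound was measured by the luminescent SIRT-Glo assay. SIRT1 was human His6-tagged (C-terminal), expressed in E. coli BL21-DE3 with IPTG induction and purified on Ni-NTA. SIRT2 was obtained commercially.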

[2] = biological target: T2, NAD-dependent protein deacetylase sirtuin-2 (Homo sapiens) (UniProt Q8IXJ6); assay: Inhibition of SIRT2 (unknown origin) at 50 uM by luminescence assay relative to control; procedure, shortened: as §1
T2 sequence (whole entry): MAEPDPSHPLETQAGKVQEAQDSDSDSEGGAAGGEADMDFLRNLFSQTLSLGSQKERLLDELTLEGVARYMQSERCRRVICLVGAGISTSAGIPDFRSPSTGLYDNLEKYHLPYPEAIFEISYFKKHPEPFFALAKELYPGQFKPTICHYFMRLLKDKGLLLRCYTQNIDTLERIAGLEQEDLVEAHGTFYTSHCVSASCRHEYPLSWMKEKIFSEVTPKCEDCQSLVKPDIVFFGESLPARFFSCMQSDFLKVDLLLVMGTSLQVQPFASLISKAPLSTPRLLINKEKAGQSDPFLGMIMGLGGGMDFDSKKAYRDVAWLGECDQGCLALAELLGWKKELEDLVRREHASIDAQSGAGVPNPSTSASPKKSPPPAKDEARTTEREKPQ

[3] = biological target: T3, NAD-dependent protein deacetylase sirtuin-1 (Homo sapiens, UniProt Q96EB6); assay: Inhibition of C-terminal His-6-tagged recombinant human SIRT1 expressed in Escherichia coli BL21(DE3) by luminescence assay
T3 sequence (Q96EB6 whole entry): T1 sequence (whole entry)
Procedure, shortened: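 Inhibition was measured by the luminescent SIRT-Glo assay. SIRT1 was human C-terminal His6-tagged, expressed in E. coli BL21-DE3 and purified on Ni-NTA; SIRT2 was commercial. Compounds were titrated over five 3-fold dilutions from DMSO stocks (final DMSO 0.25%). IC50 values were determined in triplicate and averaged over two independent experiments.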

[4] = biological target: T4, NAD-dependent protein deacetylase sirtuin-3, mitochondrial (Homo sapiens, UniProt Q9NTG7); assay: Inhibition of SIRT3 (unknown origin) by luminescence assay
T4 sequence (Q9NTG7 whole entry): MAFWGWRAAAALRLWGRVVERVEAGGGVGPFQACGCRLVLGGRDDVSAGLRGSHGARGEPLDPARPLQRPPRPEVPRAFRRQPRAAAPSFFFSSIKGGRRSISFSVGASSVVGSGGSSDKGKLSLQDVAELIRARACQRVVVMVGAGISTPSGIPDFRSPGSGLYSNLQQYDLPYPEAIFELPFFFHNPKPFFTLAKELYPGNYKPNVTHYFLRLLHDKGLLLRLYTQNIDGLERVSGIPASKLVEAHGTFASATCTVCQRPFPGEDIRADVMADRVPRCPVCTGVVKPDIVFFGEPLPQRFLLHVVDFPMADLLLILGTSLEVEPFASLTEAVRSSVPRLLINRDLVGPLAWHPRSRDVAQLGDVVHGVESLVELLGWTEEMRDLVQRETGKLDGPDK

[5] = biological target: T5, NAD-dependent protein deacetylase sirtuin-2 (Homo sapiens, UniProt Q8IXJ6); assay: Inhibition of SIRT2 (unknown origin) by luminescence assay
T5 sequence (Q8IXJ6 whole entry): T2 sequence (whole entry)
Procedure, shortened: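 Inhibition was measured by the luminescent SIRT-Glo assay. SIRT1 was human C-terminal His6-tagged, expressed in E. coli BL21-DE3 and purified on Ni-NTA; SIRT2 was commercial. IC50 values were determined in triplicate and averaged over two independent experiments.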

[6] = Antiproliferative activity against human OVCAR3 cells assessed as growth inhibition after 72 hrs by Cell Titer Glo assay; assay type: functional, cell-based; conditions: OVCAR-3, 72 h
Procedure, shortened: (§2)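 Cell lines from ATCC were grown under standard conditions and dispensed into 96-well plates. Compounds were added from 100% DMSO stocks (final DMSO 0.25%) alongside DMSO controls and incubated for 72 h. Viable cells were quantified by CellTiterGlo luminescence. Assays were run in triplicate, and values are averages of two independent experiments.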

[7] = Antiproliferative activity against human Mutu cells assessed as growth inhibition after 72 hrs by Cell Titer Glo assay; assay type: functional, cell-based; procedure, shortened: as §2
[8] = Antiproliferative activity against human Dakiki cells assessed as growth inhibition after 72 hrs by Cell Titer Glo assay; assay type: functional, cell-based; procedure, shortened: as §2
[9] = Antiproliferative activity against human Oku cells assessed as growth inhibition after 72 hrs by Cell Titer Glo assay; assay type: functional, cell-based; procedure, shortened: as §2
HCT-116 = assay: Antiproliferative activity against human HCT116 cells assessed as growth inhibition after 72 hrs by Cell Titer Glo assay; assay type: functional, cell-based; conditions: HCT-116, 72 h; procedure, shortened: as §2
[10] = Antiproliferative activity against human OCI-Ly8-LAM53 cells assessed as growth inhibition after 72 hrs by Cell Titer Glo assay; assay type: functional, cell-based; procedure, shortened: as §2
NAMALVA = assay: Induction of apoptosis in human NAMALWA cells assessed as early stage apoptotic level after 16 hrs by annexin V-PE/DAPI-staining-based FACS analysis; assay type: functional, cell-based
[11] = Cytotoxicity against EBV immortalized human B2 cells assessed as cell viability after 72 hrs by Cell Titer Glo assay; assay type: cell-based; procedure, shortened: as §2
[12] = Cytotoxicity against EBV immortalized human B1 cells assessed as cell viability after 72 hrs by Cell Titer Glo assay; assay type: cell-based; conditions: B1, 72 h; procedure, shortened: as §2
[13] = Antiproliferative activity against human NAMALWA cells assessed as growth inhibition after 72 hrs by Cell Titer Glo assay; assay type: functional, cell-based; conditions: NAMALVA; procedure, shortened: as §2
[14] = biological target: T1, NAD-dependent protein deacetylase sirtuin-1 (Homo sapiens); assay: Binding affinity to C-terminal His-6-tagged recombinant human SIRT1 expressed in Escherichia coli BL21(DE3) at 200 uM by [1H]NMR method
[15] = biological target: T1, NAD-dependent protein deacetylase sirtuin-1 (Homo sapiens); assay: Binding affinity to C-terminal His-6-tagged recombinant human SIRT1 expressed in Escherichia coli BL21(DE3) at 200 uM by STD NMR method
Procedure, shortened: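 STD NMR was done in D2O. SIRT1 stock (12 μM) was dialyzed against deuterated PBS. Samples held 1.5 μM SIRT1 and 200 μM ligand in PBS/D2O pH 7.4 (uncorrected) with 1% DMSO-d6. At 25 °C, interleaved FIDs were collected with on-resonance (−0.5 ppm) and off-resonance (40 ppm) irradiation, 2048 transients, in duplicate.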

Structure (SMILES) | inhibition [1] [%] | inhibition [2] [%] | further results
Cc1ccc(-c2[nH][nH]c(=O)c2Cc2c(O)ccc3ccc(Br)cc23)cc1 | 42 | 38 | –
Cc1ccc(-c2[nH][nH]c(=O)c2Cc2c(O)ccc3ncccc23)cc1 | 39 | 23 | –
CC(C)c1ccc(-c2[nH][nH]c(=O)c2Cc2c(O)ccc3nc(Cl)ccc23)cc1 | 85 | 37 | pIC50 [3]: 4.68; pIC50 [4]: 3.91; pIC50 [5]: 4.17
Cc1ccc(-c2[nH]oc(=O)c2Cc2c(O)ccc3cc(Br)ccc23)cc1 | 5 | 87 | pIC50 [6]: 5.00; pIC50 [7]: 5.52; pIC50 [3]: < 3.70; pIC50 [4]: < 3.70; pIC50 [8]: 5.15; pIC50 [9]: 5.30; pIC50 (HCT-116): 5.10; pIC50 [10]: 5.15; Activity (NAMALVA): Dose-dependent effect; pIC50 [11]: 4.55; pIC50 [12]: 4.66; pIC50 [13]: 5.40; pIC50 [5]: 4.89
O=c1[nH][nH]c(-c2cccc(Br)c2)c1Cc1c(O)ccc2ccccc12 | 8 | 25 | –
Cc1ccc(-c2[nH][nH]c(=O)c2Cc2c(O)ccc3ccccc23)cc1 | 58 | 27 | –
O=c1[nH][nH]c(-c2ccc(F)cc2)c1Cc1c(O)ccc2ccccc12 | 24 | 29 | –
O=c1[nH][nH]c(-c2ccc(C(F)(F)F)cc2)c1Cc1c(O)ccc2ccccc12 | 48 | 29 | –
Cc1ccc(-c2[nH][nH]c(=O)c2Cc2c(O)ccc3cc(C)ccc23)cc1 | 39 | 19 | –
O=c1[nH][nH]c(-c2ccccc2)c1Cc1c(O)ccc2cc(Br)ccc12 | 59 | 47 | –
Cc1ccc(-c2[nH][nH]c(=O)c2Cc2c(O)ccc3nc(Cl)ccc23)cc1 | 45 | 17 | Activity [14]: Active; Activity [15]: Active
COc1ccc(-c2[nH][nH]c(=O)c2Cc2c(O)ccc3cc(Br)ccc23)cc1 | 40 | 30 | –
CCc1ccc2c(Cc3c(-c4ccc(C)cc4)[nH][nH]c3=O)c(O)ccc2c1 | 45 | 23 | –
